# Experimental data reported in ChEMBL document CHEMBL4513216, “Probing the Open Global Health Chemical Diversity Library for Multistage-Active Starting Points for Next-Generation Antimalarials” (ACS Infect Dis, 2020).
# Experiment: Toxicity liver stage against HepG2, at 10uM
# Type: cell-based
# Design: test concentration 10 uM, cell line HepG2-A16-CD81EGFP
# Settings: human, HepG2-A16-CD81EGFP cells; read-out: INHIBITION
# In short: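 Uninfected HepG2-A16-CD81EGFP cells, 3 × 10^3 per well, 1536-well, plated on prespotted compound at 10 μM final, parasite-free screening media added to match infected plates; puromycin 10 μM positive, DMSO 0.5% negative; run in parallel with 48 h PbLuc assay at 37 °C, 5% CO2; viability by CellTiter-Glo luminescence, normalized to controls.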
row,SMILES,cytotoxicity at 10 µM
1,Cc1cc2[nH]c(=O)c(=O)[nH]c2cc1S(=O)(=O)NC1CCC(C)CC1 (stereo not given),-10.5%
2,CC(C)(C)c1c[nH]c([C@@H]2COCCN2C2CCC2)n1,5.99%
3,O=C(C1CCN(S(=O)(=O)N2CCCC2)CC1)N1CCC2(CC1)OCCO2,-17.9%
4,CCN1Cc2cc(F)ccc2N(C(C)=O)CCC1=O,-4.78%
5,C=Cc1ccc(CSc2nc3c(c(=O)[nH]2)CN(CCC)CC3)cc1,-4.68%
6,CN1CCCN(C(=O)c2nnn(-c3ccc(C(F)(F)F)cc3)n2)CC1,-7.37%
7,CCS(=O)(=O)N1CCc2nc(N3CCCC3)nc(N(C)C)c2CC1,14.3%
8,O=C(CC1CC1)N1CCCn2c(nnc2Cn2cccc2)C1,10.7%
9,CC(C)CN1C[C@H]2CCN(C(=O)C3CCCO3)CC[C@H]2S1(=O)=O (stereo not given in full),19.3%
10,CC1CCN(c2ccc3c(-c4ncc(C(=O)O)s4)noc3c2)CC1,2.13%
11,CCc1nn2c(=N)c(C#N)n[nH]c2c1-c1ccc(OC)cc1,-3.73%
12,CCc1noc(C2CCCCN2C(=O)c2cc(C)on2)n1 (stereo not given),5.67%
13,COc1cc(NCc2cccnc2)c(-c2nn[nH]n2)cc1OC,7.88%
14,CCN1CCN(C(=O)C2CC(=O)N(c3cnn(C(C)C)c3)C2)CC1 (stereo not given),5.61%
15,CS(=O)(=O)N[C@@H]1CN(Cc2ccccc2)C[C@H]1O,-2.92%
16,CC(=O)N1CCC(c2ncc(C(=O)Nc3ccccc3)c(C)n2)CC1,5.91%
17,Fc1ccccc1CN1CCC[C@@H](Cn2nnc(-c3cccs3)n2)C1,4.77%
18,CCCC(=O)N1CCCCC1c1nc(N(C)C)ncc1-c1cc(C)no1 (stereo not given),4.94%
19,CCC(=O)N1CCCCC1c1nc(N(C)C)ncc1-c1cc(C)no1 (stereo not given),5.69%
20,O=C(c1ccc(-n2cccn2)nc1)N1CCC(c2ccn[nH]2)C1 (stereo not given),-0.399%
21,CC(=O)N1CCN([C@@H]2CN(C(=O)c3ccccc3C)C[C@H]2O)CC1,-3.79%
22,CC(C)NC(=O)C1CCc2nnc(CNC(=O)c3ccc(Cl)cc3Cl)n21 (stereo not given),5.84%

row,SMILES,cytotoxicity at 10 µM
1,COc1c(CNCCc2c[nH]c3ccccc23)c(C(C)C)nn1C,3.41%
2,Cc1ccccc1CCCN1CCS(=O)(=O)CC1C (stereo not given),1.57%
3,CC(C)N1C(=O)CN(CCOCCO)CC1(C)C,1.94%
4,Cc1ccccc1C(C)NC(=O)CN1CCN(Cc2ccc(Br)s2)CC1 (stereo not given),22.9%
5,CCc1nnc(CS(=O)(=O)c2ccc(C)c(C)c2)n1C,0.617%
6,CC(C)NC(=O)CN(C)C(=O)c1csc(Cc2ccccc2F)n1,3.24%
7,Cc1nnc(CN2CCCC2c2ccc3c(c2)OCCCO3)n1C (stereo not given),4.86%
8,CN(CCCOc1ccc(F)cc1)S(=O)(=O)c1cnn(C)c1,-0.336%
9,Cc1cc(C(=O)NCC2CCCC2)c(C)n1-c1cccnc1,5.69%
10,CC(NCc1ccc(OCC(N)=O)cc1)c1ccc2c(c1)CCCC2 (stereo not given),-0.699%
11,CNC(=O)CCNC(=O)c1cc(Br)c2c(c1)OCCO2,3.82%
12,CSCC(CCO)Nc1cccc(C(F)(F)F)n1 (stereo not given),0.515%
13,Cc1[nH]ncc1CCCNC(=O)Nc1ccc(S(C)(=O)=O)nc1,-3.71%
14,COc1ccc(NC(=O)COc2nn(C)c3nc(C)cc(C)c23)cn1,-4.36%
15,Cc1nc(C)n(CC2CCCN2Cc2coc(-c3cccs3)n2)n1 (stereo not given),-9.61%
16,Cc1cnc(C(NC(=O)NCC2(CO)CC2)C2CC2)s1 (stereo not given),1.8%
17,CCN1CCCC1CN(CCN(C)C)S(=O)(=O)c1ccccc1C#N (stereo not given),-8.58%
18,O=C(NCCc1ccccc1Cl)NCC1(O)CCSC1 (stereo not given),-6.17%
19,COc1ccnc(N2CCN(C(C)c3nc(C)no3)CC2)n1 (stereo not given),-1.33%
20,CC(C)(C)OC(=O)N1CCC[C@H](NCC2=CCCOC2)C1,-6.93%
21,Cc1nn(C)c(C)c1OCC(=O)N1CCCC1,-10.9%
22,COCCn1cc(NC(=O)NCC2CCN(c3ccccc3)C2)cn1 (stereo not given),2.21%

row,SMILES,cytotoxicity at 10 µM
1,CC(C)N1CCC(Nc2ccn(C)n2)C1=O (stereo not given),-0.794%
2,CC(C)(C)CC(=O)NCC(=O)Nc1ccn(CCCn2ccnc2)n1,10.6%
3,Cc1ccc(N2CCCN(C(=O)c3n[nH]c4c3CCC4)CC2)nn1,3.81%
4,CCCN(CCC)C(=O)CN(C)Cc1cnc(C)s1,20.9%
5,c1ccc(CCN2CC(n3cccn3)C2)nc1,-0.2%
6,COc1cc(C)c(CNC(C)c2nc(C)cs2)cc1OC (stereo not given),2.58%
7,CN(C(=O)CCc1nc(C2CC2)no1)c1cc(C#N)c2ccccc2n1,0.55%
8,COCCCn1ccc(NS(=O)(=O)c2cc(F)c(C)cc2F)n1,19.1%
9,CN(C)C1CCN(C(=O)NCc2ccc(Cn3cncn3)cc2)CC1,-3.6%
10,Cc1ccc(NC(=O)Cn2cc(I)cn2)cc1,9.06%
11,CN(C)C(=O)CNC(=O)Nc1cccc(Cl)c1SC(F)F,1.31%
12,NS(=O)(=O)N1CCc2ccc(NC(=O)Cc3ccc(F)cc3)cc21,-9.06%
13,O=C(c1ccoc1)N1Cc2cnn(CC3CC3)c2C(COCC2CC2)C1 (stereo not given),-6.98%
14,O=C([C@@H]1CCS(=O)(=O)[C@@H]2CN(c3ncccn3)C[C@@H]21)N1CCOCC1,-100%
15,Cc1nc(C)c2c(n1)CCN(C(=O)C1(C#N)CC1)CC2,-102%
16,CS(=O)(=O)NC[C@]12COC[C@H]1CN(C(=O)C1CC=CC1)C2,-105%
17,O=C(c1cccs1)N1CCC2(CC1)CN(c1ccsc1)C(=O)CO2,-70.5%
18,CCOc1ccc(Cl)cc1C(C(=O)O)N1CCOCC1 (stereo not given),-0.924%
19,Cc1cccc2[nH]c(COCC(=O)N3CCCn4cncc4C3)nc12,2.03%
20,CCCn1ncc(CN(Cc2cccnc2)Cc2ccsc2)c1C,13.1%
21,CC(C)(C)c1ccc(-n2ncc3c2CCCC3N)cc1 (stereo not given),-0.711%
22,CCC(NC(=O)CCNC(=O)c1ccccc1F)c1cc(C)ccn1 (stereo not given),-11.4%

row,SMILES,cytotoxicity at 10 µM
1,O=C(CCCn1ccnc1)N[C@H]1CN(C2CCCC2)C[C@@H]1C1CC1,7.69%
2,CCCn1ccnc1CN1CCC(Oc2ccc(Cl)cc2)(C(=O)O)CC1,3.47%
3,Cc1cncc(NC(=O)c2ccc(CN3CCCC(C(N)=O)C3)cc2)c1 (stereo not given),0.86%
4,CC(=O)N1CCCN(C(C(=O)O)c2cccc(C)c2C)CC1 (stereo not given),-2.75%
5,Cc1n[nH]cc1C(=O)NCc1cccnc1N1CCc2ccccc2C1,8.81%
6,CCc1nnc(N2CCN(CCc3ccccc3)C(=O)C2)o1,-1.01%
7,COc1cc(F)c(C(=O)NCc2cc(C)on2)c(F)c1,-0.376%
8,Nc1nc2c(c(NCC(c3cccnc3)N3CCOCC3)n1)CCNC2 (stereo not given),9.03%
9,Cc1cc(CC(C)NC2CCSCC2)[nH]n1 (stereo not given),1.08%
10,CCCn1ncc(C(=O)N(C)Cc2n[nH]c3c2CCC3)c1C,0.213%
11,CCc1cc(C(=O)N2CCCn3nc(CCC(=O)O)cc3C2)cs1,-3.32%
12,Cc1cc(F)ccc1OC1(C(=O)O)CCN(Cc2c[nH]cn2)CC1,1.18%
13,Cc1ccc(S(=O)(=O)N2C[C@H](C3CC3)[C@@H](N)C2)cc1F,-3.25%
14,CCOc1ccc(-c2ccnc(C3CC3)n2)cc1C(=O)O,-0.173%
15,Cn1ncc2c(N3CC(N4CCCCC4)C3)nc(-c3ccncc3)nc21,5.18%
16,COc1ccc(C(C(=O)O)N(C)CCN2CCOCC2)c(C)c1 (stereo not given),2.66%
17,Cc1noc(CN(C)CC2(O)CCCN(CCC3CCCCC3)C2=O)n1 (stereo not given),-3.73%
18,O=C1N(CCO)CCCC12CCN(Cc1noc(C3CCCC3)n1)C2 (stereo not given),-0.973%
19,COc1cccc(S(=O)(=O)N2CCCCC2CCN2CCOCC2)c1 (stereo not given),-5.31%
20,CN(Cc1cc[nH]n1)C(=O)c1ccc2c(c1)nc(N1CC[C@H](O)C1)n2C,4.43%
21,COc1ccc2c(c1)C(C(=O)N(C)CCCc1nccn1C)CC(=O)N2 (stereo not given),-56%
22,Cc1ccc(-c2ccc(Cl)nn2)cc1S(N)(=O)=O,-12.3%

row,SMILES,cytotoxicity at 10 µM
1,O=C(c1ccc(F)cc1F)N1C[C@@H](O)[C@H](N2CCOCC2)C1,-1.37%
2,O=C1NCCN1C1CCN(CCOc2ccccc2Cl)CC1,-6.69%
3,CCC(C)NC(=O)CCNC(=O)Nc1ccc(-n2cncn2)c(F)c1 (stereo not given),-0.22%
4,CC(C)(O)CN1CCN(C(=O)COCc2ccccc2Cl)CC1,-4.72%
5,CNS(=O)(=O)Cc1ccc(CNC(=O)c2cccc(C)n2)cc1,-3.79%
6,CC(=O)N(C)c1nc(CN2CCCCC2Cn2cncn2)cs1 (stereo not given),-5.79%
7,Cc1ccc(C(=O)NS(=O)(=O)c2cccc3cnccc23)c(=O)[nH]1,-8.16%
8,O=C(NCC1CCOC1)Nc1ccc(OCC(F)(F)F)nc1 (stereo not given),-5.41%
9,CCc1nc2n(n1)CC(NCC(=O)Nc1ccc(Cl)cn1)CC2 (stereo not given),-10.3%
10,CCc1[nH]ncc1C(=O)N1CCCC(n2cccn2)C1 (stereo not given),4.62%
11,Cc1cnn(CC2CCCN2C(=O)c2cc(Cl)ccc2F)c1 (stereo not given),-5.82%
12,c1cnn(CC2CN(CC3CCCC3)CCO2)c1 (stereo not given),-2.55%
13,CC(C)COC(C)C(=O)NCc1cc(F)cc(F)c1 (stereo not given),3.37%
14,COCC1COCCC12CCN(Cc1nccs1)CC2 (stereo not given),2.31%
15,Cc1occc1C(=O)N1CCC[C@]2(C[C@@H](OCc3ccccn3)CO2)C1,-72.4%
16,Cc1noc(C)c1CN1CCN(Cc2cccnc2)c2ncccc2C1,-67.1%
17,O=C(NCc1cnc2n1CCN(Cc1nccs1)C2)c1ccno1,-104%
18,CCC(C)N1Cc2c(C(=O)N3CCCC3)nn(C)c2C1 (stereo not given),-5.03%
19,c1ccc(CN2CC[C@@H]3O[C@@H](COCC4CCOCC4)CC[C@@H]32)nc1,-1.98%
20,Cc1nc(CN2CCO[C@@H]3CN(Cc4ccsc4)C[C@@H]3C2)cs1,2.99%
21,O=C(C1CCOCC1)N1C[C@@H]2CN(Cc3ccsc3)CCO[C@@H]2C1,-77.5%
22,COCCN1CCc2ncnc(NC(C)C)c2CC1,2.13%
